According to ChEMBL document CHEMBL3997810, “A Novel Potent Anticancer Compound Optimized from a Natural Oridonin Scaffold Induces Apoptosis and Cell Cycle Arrest through the Mitochondrial Pathway” (J Med Chem, 2017):
The source made the active and inactive calls. The calls are words filed in the database; no cut-off is given here.

How the values were obtained:
MCF7 [1] = assay: Induction of apoptosis in human MCF7 cells assessed as early apoptotic cells at 0.5 uM after 24 hrs by Annexin-V FITC/propidium iodide staining based flow cytometry (reference value: 2.65%); assay type: functional
[2] = Antiproliferative activity against human BEL7404/CP20 cells after 48 hrs by MTT assay; assay type: functional, cell-based; details: BEL7404/CP20, 48 h
Summary of the method: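 Colorimetric MTT assay. KB-3-1, NCI-H460 and Bel-7404 cells were seeded at 4000 cells/well; resistant KB/CP4, NCI-H460/MX20 and Bel-7404/CP20 were seeded at 7000 cells/well. Cells were pre-incubated 24 h at 37 °C, 5% CO2, then exposed to a compound concentration series for 48 h with DMSO ≤0.25%. Absorbance read at 570 nm. Quadruplicate wells, three repeats; means ± SD.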

MCF7 [3] = assay: Cell cycle arrest in human MCF7 cells assessed as accumulation at G1 phase at 1 uM after 48 hrs by propidium iodide staining based flow cytometry (reference value: 49.77%); assay type: functional
Summary of the method: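 MCF-7 cells, 5 × 10^4 per well, seeded overnight, then exposed to 0.125–1 μM compound, or DMSO, for 48 h. Ethanol-fixed (70%, −20 °C, 12 h) and stained with PI/RNase at 37 °C for 30 min. Phase distribution determined by flow cytometry.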

Bel-7402 [4] = assay: Cell cycle arrest in human Bel7402 cells assessed as accumulation at G2/M phase at 0.5 uM after 48 hrs by propidium iodide staining based flow cytometry (reference value: 56.61%); assay type: functional
K562 = assay: Antiproliferative activity against human K562 cells after 72 hrs by MTT assay; assay type: functional, cell-based; details: K562, 72 h
Summary of the method: (§1)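 MGC-803 and MCF-7 cells grown in DMEM (MCF-7 with 1× NEAA); Bel-7402 and K562 grown in RPMI 1640; all media with 10% FBS. Cells seeded at 3500/well, pre-incubated 24 h, then exposed to compounds in fresh medium (DMSO ≤0.25%) for 72 h at 37 °C. MTT read-out at 570 nm. Quadruplicate wells, repeated three times; means ± SD (n = 3).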

MCF7 [5] = assay: Induction of apoptosis in human MCF7 cells assessed as increase in caspase-9 protein expression up to 1 uM after 48 hrs by Western blot method; assay type: functional, cell-based
Summary of the method: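 MCF-7 cells were treated at 0, 0.125, 0.25, 0.5 or 1 μM for 48 h, washed in ice-cold PBS and lysed on ice for 20 min. Lysates were spun at 13,000 g, 4 °C. 20 μg protein was run on SDS-PAGE and blotted to PVDF, probed overnight at 4 °C with primary antibodies, then with fluorescent secondary antibodies. Band density was expressed relative to β-actin; three independent experiments.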

Bel-7402 [6] = assay: Cell cycle arrest in human Bel7402 cells assessed as accumulation at G2/M phase at 4 uM after 48 hrs by propidium iodide staining based flow cytometry (reference value: 56.61%); assay type: functional
Bel-7402 [7] = assay: Cell cycle arrest in human Bel7402 cells assessed as accumulation at G2/M phase at 1 uM after 48 hrs by propidium iodide staining based flow cytometry (reference value: 56.61%); assay type: functional
MCF7 [8] = assay: Induction of mitochondrial membrane potential depolarization in human MCF7 cells assessed as ratio of red fluorescence to green fluorescence at 1 uM after 36 hrs by JC1 staining based fluorescence microscopic method (reference value: 1.433); assay type: functional
Summary of the method: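 MCF-7 cells were treated with 0, 0.25, 0.5 or 1 μM for 36 h and loaded with 10 μg/mL JC-1 for 30 min at 37 °C, then washed in PBS. Monomers were read at ex 490/em 535 nm and aggregates at ex 525/em 600 nm, by plate reader or fluorescence microscopy. The red/green ratio came from 10,000 cells per group, in triplicate, mean ± SD.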

MCF7 [9] = assay: Induction of apoptosis in human MCF7 cells assessed as early apoptotic cells at 1 uM after 24 hrs by Annexin-V FITC/propidium iodide staining based flow cytometry (reference value: 2.65%); assay type: functional
MGC-803 = assay: Antiproliferative activity against human MGC803 cells after 72 hrs by MTT assay; assay type: functional, cell-based; details: MGC-803, 72 h; summary of the method: as §1
Mus musculus [10] = assay: Cardiotoxicity in Balb/c nude mouse xenografted with human MCF7 cells assessed as morphological changes in heart at 20 mg/kg/day, iv for 4 weeks by hematoxylin and eosin staining based microscopic method; assay type: toxicity, organism-based; details: in vivo, 672 h
Summary of the method: (§2)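 Male BALB/c nude mice (6 weeks old) carrying subcutaneous MCF-7 xenografts (1 × 10^6 cells). Dosed iv 20 mg/kg daily for 28 days in 10% DMF/2% poloxamer/88% saline; six mice per group. Organs then fixed in 4% paraformaldehyde, paraffin-embedded, cut at 5 μm, stained with Harris hematoxylin and eosin-phloxine, and examined by light microscopy.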

Mus musculus [11] = assay: Hepatotoxicity in Balb/c nude mouse xenografted with human MCF7 cells assessed as morphological changes in liver at 20 mg/kg/day, iv for 4 weeks by hematoxylin and eosin staining based microscopic method; assay type: toxicity, organism-based; details: in vivo, 672 h; summary of the method: as §2

IC50 (K562): 290 nM | IC50 (MGC-803): 1030 nM
SMILES: C=C1C(=O)[C@]23[C@H](OC(=O)/C=C/c4ccccc4)[C@H]1CC[C@H]2[C@]12C=CCC(C)(C)[C@H]1[C@H](O)[C@]3(O)OC2
Activity (MCF7 [1]): 13.3% | IC50 [2]: 4730 nM | Activity (MCF7 [3]): 35.75% | Activity (Bel-7402 [4]): 57.83% | Activity (MCF7 [5]): Active | Activity (Bel-7402 [6]): 63.11% | Activity (Bel-7402 [7]): 59.37% | Ratio (MCF7 [8]): 0.385 | Activity (MCF7 [9]): 22.4% | Activity (Mus musculus [10]): Non-Toxic | Activity (Mus musculus [11]): Non-Toxic
